The record followed here is ChEMBL document CHEMBL4715798, “Structure-Based Optimization of Multifunctional Agonists for Opioid and Neuropeptide FF Receptors with Potent Nontolerance Forming Analgesic Activities” (J Med Chem, 2016).

Active and inactive are the calls of the source. Non-standard residues stand in square brackets, D forms with d. Residues, ends and D or L forms follow the SMILES beside them. NMeY = CN[C@@H](Cc1ccc(O)cc1)C(=O)O; NMeF = CN[C@@H](Cc1ccccc1)C(=O)O

In data set [1] the test system is Mus musculus. The data set can be described thus: Antinociceptive activity in ip dosed mouse by radiant heat tail-flick test. Format: functional. (Thermal pain tests record how soon the animal reacts.)
The target in data set [2] is T1, Neuropeptide FF receptor 2 (Homo sapiens, UniProt Q9Y5X5). The data set can be described thus: Agonist activity at NPFFR2 (unknown origin) expressed in HEK293-A cells assessed as reduction in forskolin-induced cAMP accumulation incubated for 30 mins by competition PKA binding assay relative to Tyr-D-Ala-Gly-Phe-Gln-Pro-Gln-Arg-Phe-NH2. Format: functional, cell-based. As to conditions: filed as agonist. An outline of the steps: (§1)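 cAMP functional read-out in transfected cells. Log EC50 ± standard error was obtained by nonlinear regression of data from at least three independent experiments run in duplicate.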

Data set [3] has as its system Mus musculus. The data set can be described thus: Antinociceptive activity in icv dosed mouse assessed as inhibition of phase I flinching behaviors by formalin-induced nociceptive behavioral test. It is filed as functional.
For data set [4], the target named is Kappa-type opioid receptor (Homo sapiens, UniProt P41145). The data set is described as follows: Agonist activity at kappa opioid receptor (unknown origin) expressed in HEK293-A cells assessed as reduction in forskolin-induced cAMP accumulation incubated for 30 mins by competition PKA binding assay. It is filed as functional, cell-based. An outline of the steps: as §1

A short description of data set [5]: Half life in mouse brain membrane homogenate at 10 uM by HPLC analysis. It is filed as ADME, cell membranes.
The target in data set [6] is T2, Neuropeptide FF receptor 1 (Homo sapiens, UniProt Q9GZQ6). The data set is described as follows: Agonist activity at NPFFR1 (unknown origin) expressed in HEK293-A cells assessed as reduction in forskolin-induced cAMP accumulation incubated for 30 mins by competition PKA binding assay. As to conditions: read-out: EC50. It is filed as functional, cell-based. In a few lines: as §1
(Cyclic AMP is a second messenger, typically raised through Gs and lowered through Gi signalling.)

For data set [7], the system named is Mus musculus. The data set can be described thus: Antinociceptive activity in mouse assessed as time for peak antinociceptive effect dosed repeated icv injections for 6 days by radiant heat tail-flick test. Format: functional. The settings on record: time 6 day.
Data set [8] relates to Mus musculus. The data set can be described thus: Antinociceptive activity in mouse assessed as development of tolerance dosed repeated icv injections for 6 days by radiant heat tail-flick test. Format: functional, organism-based. As to conditions: time 6.0 day. In a few lines: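 Tail-flick test in mice. Peptide was given icv once daily for 6 days at a fixed dose. Antinociceptive responses to the same dose on day 1 and day 6 were compared to judge tolerance. Values are mean ± SEM.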

Data set [9] relates to Mus musculus. The data set can be described thus: Antinociceptive activity in mouse at 50 pmol, […] pre-treated with 10 nmol, icv kappa opioid receptor antagonist nor-binaltorphimine 30 mins prior to test compound dosing by radiant heat tail-flick test. Format: functional, organism-based.
Data set [10] is described as follows: Toxicity in mouse assessed as latency to fall off the rod at 30 mg/kg, ip measured after 10 to 30 mins by rotarod test. Format: organism-based. As to conditions: in vivo, time 10-30 min.
Data set [11] relates to Mus musculus. The data set is described as follows: Antinociceptive activity in mouse model of CFA-induced chronic inflammatory pain assessed as reduction in tactile hyperalgesia at 30 pmol, icv dosed once daily for 6 days. Format: functional, organism-based. The settings on record: time 6.0 day.
The target of data set [12] is T3, Delta-type opioid receptor (Homo sapiens, UniProt P41143). The data set is described as follows: Agonist activity at delta opioid receptor (unknown origin) expressed in HEK293-A cells assessed as reduction in forskolin-induced cAMP accumulation incubated for 30 mins by competition PKA binding assay. Format: functional, cell-based. In a few lines:
as §1

Data set [13] has as its target T2, Neuropeptide FF receptor 1. The data set can be described thus: Agonist activity at NPFFR1 (unknown origin) expressed in HEK293-A cells assessed as reduction in forskolin-induced cAMP accumulation incubated for 30 mins by competition PKA binding assay relative to Tyr-D-Ala-Gly-Phe-Gln-Pro-Gln-Arg-Phe-NH2. Format: functional, cell-based. As to conditions: filed as agonist. An outline of the steps: as §1

The subject of data set [14] is Mus musculus. The data set is described as follows: Antinociceptive activity in mouse dosed repeated icv injections for 6 days by radiant heat tail-flick test. It is filed as functional. The settings on record: time 6 day. In a few lines:
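Mice received the same icv dose once daily for 6 days in the radiant heat tail-flick test. Tolerance was judged by comparing the antinociceptive response on day 1 with day 6. Values are mean ± SEM.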

The target in data set [15] is T3, Delta-type opioid receptor. The data set can be described thus: Agonist activity at delta opioid receptor (unknown origin) expressed in HEK293-A cells assessed as reduction in forskolin-induced cAMP accumulation incubated for 30 mins by competition PKA binding assay relative to Tyr-D-Ala-Gly-Phe-Gln-Pro-Gln-Arg-Phe-NH2. The settings on record: filed as agonist. Format: functional, cell-based. An outline of the steps: as §1

Data set [16] is described as follows: Toxicity in mouse assessed as latency to fall off the rod at 200 pmol, icv measured after 10 to 30 mins by rotarod test. As to conditions: in vivo, icv_or_intrathecal, time 10-30 min. Background: Falling from the rotarod earlier than controls is read as motor impairment.
Data set [17] concerns Mus musculus. The data set is described as follows: Antinociceptive activity in mouse at 50 pmol, […] pre-treated with 10 nmol, icv nonselective NPFF receptor antagonist RF9 by radiant heat tail-flick test. Format: functional, organism-based.
For data set [18], the target named is T4, Mu-type opioid receptor (Homo sapiens, UniProt P35372). The data set is described as follows: Agonist activity at mu opioid receptor (unknown origin) expressed in HEK293-A cells assessed as reduction in forskolin-induced cAMP accumulation incubated for 30 mins by competition PKA binding assay. Format: functional, cell-based. As to conditions: read-out: EC50. In a few lines:
as §1

The target in data set [19] is T4, Mu-type opioid receptor. The data set is described as follows: Agonist activity at mu opioid receptor (unknown origin) expressed in HEK293-A cells assessed as reduction in forskolin-induced cAMP accumulation incubated for 30 mins by competition PKA binding assay relative to Tyr-D-Ala-Gly-Phe-Gln-Pro-Gln-Arg-Phe-NH2. It is filed as functional, cell-based. As to conditions: filed as agonist. An outline of the steps:
as §1

The test system of data set [20] is Mus musculus. The data set can be described thus: Antinociceptive activity in mouse at 50 pmol, […] pre-treated with 10 nmol, icv mu opioid receptor antagonist beta-funaltrexamine 4 hrs prior to test compound dosing by radiant heat tail-flick test. Format: functional, organism-based.
Data set [21] relates to Mus musculus. The data set can be described thus: Antinociceptive activity in mouse at 50 pmol, […] pre-treated with 10 nmol, icv delta opioid receptor antagonist naltrindole 20 mins prior to test compound dosing by radiant heat tail-flick test. Format: functional, organism-based.
Data set [22] concerns Mus musculus. The data set can be described thus: Antinociceptive activity in icv dosed mouse assessed as inhibition of phase II flinching behaviors by formalin-induced nociceptive behavioral test. Format: functional.
Data set [23] has as its system Mus musculus. The data set is described as follows: Antinociceptive activity in icv dosed mouse model of CFA-induced chronic inflammatory pain assessed as reduction in tactile hyperalgesia measured after 15 to 90 mins post dose. Format: functional. The settings on record: time 15-90 min.
The target in data set [24] is T1, Neuropeptide FF receptor 2. The data set is described as follows: Agonist activity at NPFFR2 (unknown origin) expressed in HEK293-A cells assessed as reduction in forskolin-induced cAMP accumulation incubated for 30 mins by competition PKA binding assay. It is filed as functional, cell-based. The settings on record: read-out: EC50. In a few lines: as §1
The subject of data set [25] is Mus musculus. The data set can be described thus: Antinociceptive activity in mouse at 50 pmol, […] pre-treated with 5 nmol, icv opioid receptor antagonist naloxone 10 mins prior to test compound dosing by radiant heat tail-flick test. Format: functional, organism-based.
Data set [26] has as its system Mus musculus. The data set is described as follows: Antinociceptive activity in mouse assessed as time duration of antinociceptive effect dosed repeated icv injections for 6 days by radiant heat tail-flick test. It is filed as functional. The settings on record: time 6 day.
The subject of data set [27] is Mus musculus. The data set can be described thus: Antinociceptive activity in mouse model of CFA-induced chronic inflammatory pain assessed as reduction in tactile hyperalgesia at 3 nmol, icv after 15 to 90 mins. Format: functional, organism-based. The settings on record: time 15-90 min.
Data set [28] has as its system Mus musculus. The data set is described as follows: Antinociceptive activity in mouse model of CFA-induced chronic inflammatory pain assessed as reduction in tactile hyperalgesia at 3 nmol, icv dosed once daily for 6 days. Format: functional, organism-based. The settings on record: time 6.0 day.
Data set [29] is filed under the species Mus musculus. The data set can be described thus: Antinociceptive activity in mouse. Format: functional.
The target of data set [30] is T3, Delta-type opioid receptor. The data set is described as follows: Agonist activity at delta opioid receptor (unknown origin) expressed in HEK293-A cells assessed as reduction in forskolin-induced cAMP accumulation at 10 uM incubated for 30 mins by competition PKA binding assay relative to Tyr-D-Ala-Gly-Phe-Gln-Pro-Gln-Arg-Phe-NH2. Format: functional, cell-based. The settings on record: filed as agonist. In a few lines: as §1

As for `C[C@@H](NC(=O)[C@@H](N)Cc1ccc(O)cc1)C(=O)NCC(=O)N(C)[C@@H](Cc1ccccc1)C(=O)NCC(=O)N1CCC[C@H]1C(=O)N[C@@H](CCC(N)=O)C(=O)N[C@@H](CCCNC(=N)N)C(=O)N[C@@H](Cc1ccccc1)C(N)=O` (H-Y[dA]G[NMeF]GPQRF-NH2), the Activity result in data set [1] was “Dose-dependent effect”; in data set [3], “Dose-dependent effect”; in data set [10], “Non-Toxic”; in [16] it was “Non-Toxic”; in [22], “Dose-dependent effect”; in data set [23] it was “Dose-dependent effect”. For the same compound, the ED50 in data set [1] was 26.6 mg/kg; in data set [3] it was 18.8 pmol; in [14] it was 0.0163 nmol; in [22], 103.4 pmol; in data set [23], 3.92 pmol. For the same compound, the Emax (commonly the greatest response seen or fitted, relative to the assay's reference) in [2] was 73.3%; in data set [13], 69.8%; in [15], 85.4%; in data set [19], 81.6%. Besides, the EC50 (in general, the concentration needed to bring the measured effect to its halfway point) in data set [4] was 1490 nM; in data set [6], 973 nM; in data set [12], 575 nM; in [18], 38.6 nM; in [24], 311 nM. In addition, in data set [5], the half-life – broadly, the time needed for the level to fall by half in the phase considered – at 10 µM was 1.44 h. Also, the values for the Time in [7] and in data set [26] were 20 min and greater than 60 min, respectively. In addition, the outcome in data set [8], in data set [9], in data set [11], in data set [17] and in [20] was Active. The outcome in data set [21] and in data set [25] was inactive.
As for `CN1CC[C@]23c4c5ccc(O)c4O[C@H]2[C@@H](O)C=C[C@H]3[C@H]1C5` [MORPHINE], the outcome in data set [27] was Active. In addition, in data set [28], the result was inactive. For the same compound, the ED50 in [29] was determined as 1.02 nmol.
In the case of `CN[C@@H](Cc1ccc(O)cc1)C(=O)N[C@H](C)C(=O)NCC(=O)N[C@@H](Cc1ccccc1)C(=O)N[C@@H](CCC(N)=O)C(=O)N1CCC[C@H]1C(=O)N[C@@H](CCC(N)=O)C(=O)N[C@@H](CCCNC(=N)N)C(=O)N[C@@H](Cc1ccccc1)C(N)=O` (H-[NMeY][dA]GFQPQRF-NH2), the Emax in [2] is 49.5%; in [13] it was 72.4%; in data set [19], 86.7%; in data set [30], 70%. In addition, the EC50 is 2590 nM in [4], 928 nM in data set [6], 196 nM in data set [18] and 132 nM in [24]. Further, in data set [8], the result was Active. Moreover, in data set [14], the ED50 was 1.298 nmol.
